Test results published in ChEMBL document CHEMBL1152682, “Structural optimization of a CXCR2-directed antagonist that indirectly inhibits gamma-secretase and reduces Abeta” (Bioorg Med Chem, 2009).

Columns and labels:
[1] = Antagonist activity at CXCR2 expressed in 7w CHO cells co-expressing human recombinant APP 751 assessed as inhibition of gamma-secretase-mediated amyloid beta40 production at 100 uM
[2] = Antagonist activity at CXCR2 expressed in 7w CHO cells co-expressing human recombinant APP 751 assessed as inhibition of gamma-secretase-mediated amyloid beta40 production
[3] = Antagonist activity at CXCR2 expressed in 7w CHO cells assessed as inhibition of GROalpha-mediated intracellular calcium mobilization by […] fluorescence assay; assay type: functional, cell-based
Method in brief: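 Adherent 7w cells (CHO stably expressing human APP751), grown to ~100% confluency in 96-well plates, loaded with […] dye for 1 h at 37 °C. Compounds were added from DMSO stocks in 1X HBSS (1% DMSO final) at ≥9 concentrations (10–100,000 nM), n = 8 each. GROα (33 nM final) followed 15 s later. Peak calcium was read at Ex/Em 494/516, and data were fitted to a 4-parameter sigmoid; three experiments.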

[4] = Antagonist activity at CXCR2 expressed in 7w CHO cells co-expressing human recombinant APP 751 assessed as inhibition of gamma-secretase-mediated amyloid beta42 production; assay type: functional, cell-based

Structure (SMILES) | IC50 [2] [µM] | other results
O=C(Nc1ccccc1O)Nc1ccccc1Br |  | IC50 [1]: Not Active
O=C(Nc1ccccc1)Nc1ccccc1Br |  | IC50 [1]: Not Active
O=C(Nc1ccc([N+](=O)[O-])cc1O)Nc1cc(F)c(F)cc1F | 10 | 
CCCc1ccc(NC(=O)Nc2ccc([N+](=O)[O-])cc2O)cc1 | 4 | 
O=C(Nc1ccc([N+](=O)[O-])cc1O)Nc1c(F)cc(F)cc1F | 15 | 
O=C(Nc1cc(F)c(F)c(F)c1)Nc1ccc([N+](=O)[O-])cc1O | 8 | 
COc1cc([N+](=O)[O-])ccc1NC(=O)Nc1ccccc1Cl |  | IC50 [1]: Not Active
O=C(Nc1ccc([N+](=O)[O-])cc1O)Nc1ccc(Cl)c(Cl)c1Cl | 3 | 
O=C(Nc1ccc([N+](=O)[O-])cc1O)Nc1cc(Cl)c(Cl)cc1Cl | 3 | 
Cc1ccc(NC(=O)Nc2ccc([N+](=O)[O-])cc2O)cc1C | 15 | 
CCc1cccc(C(C)C)c1NC(=O)Nc1ccc([N+](=O)[O-])cc1O | 3 | 
CCc1ccc(NC(=O)Nc2ccc([N+](=O)[O-])cc2O)cc1 | 3 | 
Cc1cccc(C(C)C)c1NC(=O)Nc1ccc([N+](=O)[O-])cc1O | 5 | 
O=C(Nc1ccc([N+](=O)[O-])cc1O)Nc1ccc(Br)cc1Br | 0.8 | 
COc1cc([N+](=O)[O-])ccc1NC(=O)Nc1ccccc1Br |  | IC50 [1]: Not Active
CC(C)c1cccc(C(C)C)c1NC(=O)Nc1ccc([N+](=O)[O-])cc1O | 8 | 
O=C(Nc1ccccc1O)Nc1ccccc1Cl |  | IC50 [1]: Not Active
O=C(Nc1ccc(Cl)c(Cl)c1)Nc1ccc([N+](=O)[O-])cc1O | 0.7 | 
CCc1cccc(C(C)CC)c1NC(=O)Nc1ccc([N+](=O)[O-])cc1O (stereo not given) |  | IC50 [4]: 15 µM
CCC(C)c1ccccc1NC(=O)Nc1ccc([N+](=O)[O-])cc1O (stereo not given) |  | IC50 [4]: 1 µM
COc1cc([N+](=O)[O-])ccc1NC(=O)Nc1ccccc1 |  | IC50 [1]: Not Active
O=C(Nc1ccccc1F)Nc1ccc(O)cc1[N+](=O)[O-] |  | IC50 [1]: Not Active
Cc1cc(C)cc(NC(=O)Nc2ccc([N+](=O)[O-])cc2O)c1 | 2 | 

More lines, main results first:

IC50 [2] [µM] | Structure (SMILES) | other results
0.5 | O=C(Nc1ccc([N+](=O)[O-])cc1O)Nc1ccccc1Br | 
12 | O=C(Nc1ccccc1)Nc1ccc([N+](=O)[O-])cc1O | 
15 | O=C(Nc1ccc([N+](=O)[O-])cc1O)Nc1ccc(F)cc1F | 
3 | Cc1ccc(NC(=O)Nc2ccc([N+](=O)[O-])cc2O)c(C)c1 | 
0.3 | CC(C)c1ccccc1NC(=O)Nc1ccc([N+](=O)[O-])cc1O | IC50 [3]: Active
15 | CC(C)(C)c1ccccc1NC(=O)Nc1ccc([N+](=O)[O-])cc1O | 
8 | O=C(Nc1ccc(F)c(F)c1)Nc1ccc([N+](=O)[O-])cc1O | 
10 | O=C(Nc1ccc([N+](=O)[O-])cc1O)Nc1ccccc1F | IC50 [3]: Active
30 | O=C(Nc1ccc([N+](=O)[O-])cc1)Nc1ccccc1F | 
0.6 | O=C(Nc1ccc([N+](=O)[O-])cc1O)Nc1ccccc1Cl | IC50 [3]: Active
0.3 | O=C(Nc1ccc([N+](=O)[O-])cc1O)Nc1ccc(Cl)cc1Cl | 
10 | Cc1ccc(C)c(NC(=O)Nc2ccc([N+](=O)[O-])cc2O)c1 | 
10 | COc1ccc(NC(=O)Nc2ccccc2F)c([N+](=O)[O-])c1 | 
0.1 | CCCc1ccccc1NC(=O)Nc1ccc([N+](=O)[O-])cc1O | 
7 | CCc1cccc(C)c1NC(=O)Nc1ccc([N+](=O)[O-])cc1O | 
8 | O=C(Nc1ccc([N+](=O)[O-])cc1O)Nc1ccc(F)c(F)c1F | 
5 | COc1cc([N+](=O)[O-])ccc1NC(=O)Nc1ccccc1F | IC50 [3]: Active
4 | CCc1cccc(NC(=O)Nc2ccc([N+](=O)[O-])cc2O)c1 | 
2 | Cc1ccccc1NC(=O)Nc1ccc([N+](=O)[O-])cc1O | 
0.5 | O=C(Nc1ccc([N+](=O)[O-])cc1O)Nc1cc(Cl)ccc1Cl | IC50 [3]: Active
0.09 | CCc1ccccc1NC(=O)Nc1ccc([N+](=O)[O-])cc1O | 
12 | COc1cc([N+](=O)[O-])ccc1NC(=O)Nc1cccc(F)c1 | 
